Screening results from PubChem.
Shown are actives, neighbours in structure and some others; about 1.4% of the full set was active somewhere.
Arr AP2 block = inhibitors of beta-arrestin/AP2 binding, primary screen, biochemical, GPCR trafficking, flow cytometry; FITC-arrestin peptide / GST-AP2 beads; AP2 beta2 appendage carries R879A mutation; actives 0.31% (n = 340,000); beta-arrestin 1 C-terminal peptide binding to AP2 beta2-adaptin appendage (human); AID 504490, 2011; inhibition, % at 10 µM;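 active = inhibition above a set limit, near 3 SD of compounds lacking own fluorescence, cut at about 54% in these data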;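 also: plate controls were DMSO wells for no effect and 5 µM unlabelled arrestin peptide for full effect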
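System: GST-AP2 R879A bound to glutathione beads, E. coli-expressed. Also added: 50 nM FITC-arrestin peptide. Schedule: compound with beads 12 min RT, then probe 1 h RT. Signal: bead flow cytometry, FITC channel. Read-out basis: percent response.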
CAL PDZ FP-1 = untagged CAL PDZ binding inhibitors, primary screen, biochemical, fluorescence polarization, HTS; actives 0.92% (n = 300,000); purified CAL PDZ, TMR-peptide fluorescence polarization, 1 h; Golgi-associated PDZ and coiled-coil motif-containing protein (Homo sapiens), Q9HD26; inhibition, % at 24.9 µM; AID 602252, 2012;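 active = mean inhibition of at least 30% with at least half of replicates also reaching 30%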;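 also: 0% = DMSO neutral control and 100% = excess unlabeled competitor peptide PRC23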
CAL PDZ FP-2 = CAL PDZ peptide-binding inhibitors, primary screen, biochemical, fluorescence polarization, Cer-tagged CAL PDZ, HTS; purified CAL PDZ, TMR-peptide fluorescence polarization, 1 h; inhibition, % at 20 µM; actives 0.02% (n = 330,000); AID 504414, 2011;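 active = highest replicate inhibition of at least 40%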;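 also: plate controls were DMSO neutral control wells for no effect and unlabeled competitor peptide control wells for full effect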
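System: tagged CAL PDZ domain. Schedule: 1 h room-temperature incubation prior to read. Signal: fluorescence polarization (mP). Measure: percent inhibition from loss of millipolarization.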
Tn6 DDE FP = inhibitors of Tn6 peptide binding to fibrin DD(E), primary screen, biochemical, fluorescence polarization, human fibrin, Tn6 probe; AID 720509, 2013; Fibrinogen beta chain (Homo sapiens), P02675; Fibrin DD(E) TRITC-Tn6 fluorescence polarization displacement; actives 0.21% (n = 370,000); inhibition, % at 8.3 µM;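 active = inhibition above a per-campaign cutoff: mean of compounds within control limits plus 3 SD, cut at about 15% in these data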;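 also: 0% = median of all compound wells on the plate and 100% = blocking peptide control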
Target sequence (P02675 whole entry, looked up): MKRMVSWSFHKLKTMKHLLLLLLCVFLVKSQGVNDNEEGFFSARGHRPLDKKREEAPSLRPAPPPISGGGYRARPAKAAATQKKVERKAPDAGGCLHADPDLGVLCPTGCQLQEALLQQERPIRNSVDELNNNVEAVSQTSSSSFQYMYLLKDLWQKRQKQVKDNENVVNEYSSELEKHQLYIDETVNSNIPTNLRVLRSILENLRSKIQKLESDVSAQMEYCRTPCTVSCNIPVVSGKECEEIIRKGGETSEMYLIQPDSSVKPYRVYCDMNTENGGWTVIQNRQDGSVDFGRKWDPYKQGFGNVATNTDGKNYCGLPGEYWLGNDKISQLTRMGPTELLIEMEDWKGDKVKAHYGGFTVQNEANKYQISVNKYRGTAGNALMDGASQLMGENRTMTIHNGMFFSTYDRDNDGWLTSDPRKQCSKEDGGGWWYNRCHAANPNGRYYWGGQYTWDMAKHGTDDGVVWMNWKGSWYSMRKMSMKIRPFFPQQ
DDE Tn7 FP inh = inhibitors of Tn7 peptide binding to fibrin DD(E), primary screen, biochemical, fluorescence polarization, human fibrin, Tn7 probe; AID 720508, 2013; Fibrinogen beta chain (Homo sapiens), P02675; inhibition, % at 8.3 µM; actives 0.13% (n = 370,000); FP displacement of FITC-Tn7 peptide from fibrin DD(E); 0% = median of compound wells per plate;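 active = inhibition above the mean of compounds falling within the control limits plus 3 SD of them, cut at about 14% in these data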;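 also: 0% = plate median of compound wells and 100% = 10 µM Aha-Tn7 peptide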
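Assay system: human fibrin DD(E) protein / Input: 2 µM fibrin DD(E) / Benchmarks: high control of 10 µM Aha-Tn7 peptide / Measured by: fluorescence polarization of the labelled Tn7 tracer / Medium: Tris buffer with calcium and detergent, pH 7.8 / Timing: 10 min compound pre-incubation, 3 h probe incubation at room temperature / Repeats: one replicate per compound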
Numbers without * were called inactive.

C[C@@H]1CN([C@H](C)CO)C(=O)c2cc(Br)cnc2O[C@H]1CN(C)C(=O)c1ccc(F)cc1 was read as Tn6 DDE FP -5 and DDE Tn7 FP inh 5.
For COCN(C#N)c1nc(N(C)C)nc(N(C)C)n1 the results were Arr AP2 block -20, CAL PDZ FP-1 97*, CAL PDZ FP-2 0, Tn6 DDE FP 4 and DDE Tn7 FP inh -1.
Screening CC(C)(C)S(=O)(=O)c1cnc(N2CCCCC2)nc1N returned Arr AP2 block 11, CAL PDZ FP-1 50*, CAL PDZ FP-2 -1, Tn6 DDE FP -1 and DDE Tn7 FP inh -2.
Screening Cc1cc(N2CCN(CC(C)(C)O)C[C@@H]2C)ccc1N1CCN(Cc2ccccc2)[C@H](C)C1 returned Tn6 DDE FP -2 and DDE Tn7 FP inh 3.
For C/C(=C/c1[nH]c(N)[n+](CC2CC2)c1Cc1ccccc1)Cn1[nH]c(=O)n(-c2ccccc2)c1=O the results were Tn6 DDE FP 2 and DDE Tn7 FP inh 0.
Screening CC(=O)NC1C(=O)N(CCN2CCOCC2)c2ccc(C)cc21 (stereo not given) returned Arr AP2 block 13, CAL PDZ FP-1 64* and CAL PDZ FP-2 40.
`Cc1ccc(S(=O)(=O)Nc2cc(C(=O)O)ccc2N2CCC(C)CC2)cc1C` gave Tn6 DDE FP 8 and DDE Tn7 FP inh 7.
For COc1ccc(CN(CCN2CCOCC2)C(=O)c2ccccc2C)cc1OC the results were Tn6 DDE FP 4 and DDE Tn7 FP inh 0.
Screening Brc1ccc(C2Nc3cccc4cccc(c34)N2)o1 returned Arr AP2 block 54*, CAL PDZ FP-1 -1 and CAL PDZ FP-2 -1.
CCOC(=O)N1CCN(C(=O)c2ccc3c(=O)n(-c4ccccc4F)c(=S)[nH]c3c2)CC1 was read as Arr AP2 block -3, CAL PDZ FP-1 0, CAL PDZ FP-2 -1, Tn6 DDE FP -15 and DDE Tn7 FP inh 3.
Screening O=C(Nc1ccc(Cl)cc1)N1CCc2ccccc2C1 returned Arr AP2 block 2, CAL PDZ FP-1 43*, CAL PDZ FP-2 -1, Tn6 DDE FP -1 and DDE Tn7 FP inh -1.
`CCOC(=O)CC(=O)CSc1nc(C)cc(C)c1C#N` gave Arr AP2 block 7, CAL PDZ FP-1 39*, CAL PDZ FP-2 -2, Tn6 DDE FP 3 and DDE Tn7 FP inh -5.
For CC(C)N(C(=O)COC(=O)c1cccc(N(C)C)c1)c1ccccc1 the results were Arr AP2 block -6, CAL PDZ FP-1 49*, CAL PDZ FP-2 0, Tn6 DDE FP 0 and DDE Tn7 FP inh -5.
`O=C(CN1C(=O)COc2ccc(Cl)cc21)NCC1CCCO1` (stereo not given) gave Arr AP2 block -1, CAL PDZ FP-1 35*, CAL PDZ FP-2 -3, Tn6 DDE FP 0 and DDE Tn7 FP inh 1.
`Cc1cccc(-n2cnc3c(sc4nc(N5CCOCC5)c5c(c43)CCCC5)c2=O)c1` gave Arr AP2 block -15, CAL PDZ FP-1 60*, CAL PDZ FP-2 -3, Tn6 DDE FP 8 and DDE Tn7 FP inh 2.
Screening CC12CCC(=O)N1C(C(=O)OCC(=O)Nc1cc(S(=O)(=O)N3CCCCC3)ccc1Cl)CS2 (stereo not given) returned Arr AP2 block -2, CAL PDZ FP-1 -2, CAL PDZ FP-2 -1, Tn6 DDE FP 1 and DDE Tn7 FP inh 10.
For C=C(C)[C@@H]1CC2=C(OC)C(CC=C(C)C)(CC=C(C)C)C(=O)C(C(=O)c3ccccc3)=C2O1 the results were Tn6 DDE FP -7 and DDE Tn7 FP inh 1.
For COc1ccccc1Oc1ccc(-c2cnc3ccccc3n2)cc1[N+](=O)[O-] the results were Arr AP2 block -2, CAL PDZ FP-1 3, CAL PDZ FP-2 -1, Tn6 DDE FP -3 and DDE Tn7 FP inh 6.
`C/C(=N\NC(=O)c1ccc2c(c1)OCO2)c1ccc(C(=O)O)s1` gave Arr AP2 block 0, CAL PDZ FP-1 0, CAL PDZ FP-2 0, Tn6 DDE FP -6 and DDE Tn7 FP inh -2.
Screening CCC1CCCCN1CCCNC(=O)c1c(O)nc2ccccn2c1=O (stereo not given) returned Arr AP2 block -4, CAL PDZ FP-1 78*, CAL PDZ FP-2 -1, Tn6 DDE FP 7 and DDE Tn7 FP inh 6.
Cc1ccc(-c2cc(C(F)F)n3ncc(C(=O)N4CCc5ccccc54)c3n2)cc1 was read as Arr AP2 block 13, CAL PDZ FP-1 -2, CAL PDZ FP-2 -4, Tn6 DDE FP 8 and DDE Tn7 FP inh 0.
For COc1ccc(OC)c2cc3ccccc3cc12 the results were Arr AP2 block 21, CAL PDZ FP-1 -5, CAL PDZ FP-2 0, Tn6 DDE FP -2 and DDE Tn7 FP inh 18*.
Screening C[C@@H]1COc2cc(N3CCCC3)ccc2S(=O)(=O)N1C returned Tn6 DDE FP 1 and DDE Tn7 FP inh 0.
Screening C=C(C)CSc1nnc(-c2cc(-c3ccccc3)n[nH]2)n1N returned Tn6 DDE FP 9 and DDE Tn7 FP inh 8.
For COC(=O)[C@]12C[C@H](CC(=O)NCc3cccc(C(F)(F)F)c3)C(=O)N(Cc3ccc(Cl)cc3Cl)C1=C[C@H](C(C)C)O[C@@H]2C1CC1 the results were Tn6 DDE FP -7 and DDE Tn7 FP inh -4.
COc1cc(NC(=O)CN(C)CCOc2ccccc2)c(C)cc1[N+](=O)[O-] was read as Arr AP2 block 11, CAL PDZ FP-1 42*, CAL PDZ FP-2 -1, Tn6 DDE FP 2 and DDE Tn7 FP inh 1.
`Cc1nc2ccccn2c1C(O)(c1ccccc1)c1ccccc1` gave Tn6 DDE FP 5 and DDE Tn7 FP inh -4.
`COc1cccc(C(=O)n2ccc3ccc(-c4ccc5ccn(Cc6ccc(C#N)cc6)c5c4)cc32)c1` gave Tn6 DDE FP -5 and DDE Tn7 FP inh 4.
O=C(COC(=O)Cc1ccc(F)cc1)NC1CCCCCC1 was read as Arr AP2 block 9, CAL PDZ FP-1 -1, CAL PDZ FP-2 -1, Tn6 DDE FP 1 and DDE Tn7 FP inh -12.
